Assay results as given in ChEMBL document CHEMBL1140343, “3-Alkylamino-4H-1,2,4-benzothiadiazine 1,1-dioxides as ATP-sensitive potassium channel openers: effect of 6,7-disubstitution on potency and tissue selectivity” (J Med Chem, 2005).

Legend:
Rattus norvegicus [1] = species: Rattus norvegicus; test: Concentration required to relax KCl induced rat aorta ring contractions by 50% upon incubation with the compound at 37 degree C for 90 mins; assay type: functional, organism-based; conditions: 1.5 h
Summary of the method: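 Endothelium-denuded transverse aortic rings (3–4 mm) from fed Wistar rats (180–220 g); isometric tension recorded by force transducer. After 60 min equilibration, rings contracted with 30 mM KCl; at stable tension, drug added cumulatively until maximal relaxation or 0.3 mM. Relaxation expressed as % of KCl contraction; EC50 taken from dose–response curves; mean ± SEM (n).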

Rattus norvegicus [2] = species: Rattus norvegicus; test: Percent residual insulin release in rat pancreatic islets upon incubation with the compound (1 uM) at 37 degree C for 90 mins; assay type: functional
Summary of the method: (§1)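 Islets isolated by collagenase digestion from fed Wistar rats (180–220 g); groups of 10 preincubated 30 min at 37 °C in bicarbonate-buffered salt medium with 2.8 mM glucose and 0.5% albumin, gassed O2/CO2 95:5. Then incubated 90 min at 37 °C with 16.7 mM glucose plus drug. Insulin measured by radioimmunoassay; release expressed as % of drug-free 16.7 mM glucose control. IC50 estimated.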

Rattus norvegicus [3] = species: Rattus norvegicus; test: Percent residual insulin release in rat pancreatic islets upon incubation with the compound (10 uM) at 37 degree C for 90 mins; assay type: functional; summary of the method: as §1
Rattus norvegicus [4] = species: Rattus norvegicus; test: Percent residual insulin release in rat pancreatic islets upon incubation with the compound (0.1 uM) at 37 degree C for 90 mins; assay type: functional; summary of the method: as §1
Rattus norvegicus [5] = species: Rattus norvegicus; test: Concentration required to inhibit insulin release in rat pancreatic islets by 50% upon incubation with the compound at 37 degree C for 90 mins; assay type: functional, organism-based; conditions: 1.5 h; summary of the method: as §1
Rattus norvegicus [6] = species: Rattus norvegicus; test: Ratio of EC50 required to relax KCl induced rat aorta ring contractions to that of IC50 required to inhibit insulin release in rat pancreatic islets; assay type: functional
Rattus norvegicus [7] = species: Rattus norvegicus; test: Percent residual insulin release in rat pancreatic islets upon incubation with the compound (50 uM) at 37 degree C for 90 mins; assay type: functional; summary of the method: as §1

CCNC1=NS(=O)(=O)c2cc(Br)c(Cl)cc2N1
EC50 (Rattus norvegicus [1]): 3.3 µM | Release (Rattus norvegicus [2]): 19.7% | Release (Rattus norvegicus [3]): 7.9% | Release (Rattus norvegicus [4]): 79.5% | IC50 (Rattus norvegicus [5]): 0.27 µM | Selectivity (Rattus norvegicus [6]): 12.2

CCCCCCNC1=NS(=O)(=O)c2cc(Cl)c(Cl)cc2N1
EC50 (Rattus norvegicus [1]): > 300 µM | Release (Rattus norvegicus [3]): 95.2%

COc1ccc2c(c1)S(=O)(=O)NC(NC(C)C)=N2
Release (Rattus norvegicus [2]): 67.6% | Release (Rattus norvegicus [3]): 8.5% | IC50 (Rattus norvegicus [5]): 1.75 µM | Selectivity (Rattus norvegicus [6]): 156.6

CC1=Nc2ccc(Cl)cc2S(=O)(=O)N1 [DIAZOXIDE]
Release (Rattus norvegicus [2]): 87.5% | Release (Rattus norvegicus [3]): 73.9% | Selectivity (Rattus norvegicus [6]): 1

O=S1(=O)NC(NC2CCC2)=Nc2cc(Cl)c(Cl)cc21
EC50 (Rattus norvegicus [1]): 12.6 µM | Release (Rattus norvegicus [2]): 58.1% | Release (Rattus norvegicus [3]): 8.4% | IC50 (Rattus norvegicus [5]): 1.25 µM | Selectivity (Rattus norvegicus [6]): 10.1

CC(C)CNC1=NS(=O)(=O)c2cc(F)c(F)cc2N1
EC50 (Rattus norvegicus [1]): > 30 µM | Release (Rattus norvegicus [2]): 86.9% | Release (Rattus norvegicus [3]): 42.3% | IC50 (Rattus norvegicus [5]): 5.68 µM | Selectivity (Rattus norvegicus [6]): >5.3

O=S1(=O)N=C(NC2CCC2)Nc2cc(Cl)c(F)cc21
EC50 (Rattus norvegicus [1]): 39.9 µM | Release (Rattus norvegicus [2]): 15.3% | Release (Rattus norvegicus [3]): 12.8% | Release (Rattus norvegicus [4]): 74.5% | IC50 (Rattus norvegicus [5]): 0.23 µM | Selectivity (Rattus norvegicus [6]): 173.5

CC(C)NC1=NS(=O)(=O)c2cc(Cl)c(Cl)cc2N1
EC50 (Rattus norvegicus [1]): 2.3 µM | Release (Rattus norvegicus [2]): 13.2% | Release (Rattus norvegicus [3]): 6.3% | Release (Rattus norvegicus [4]): 84.9% | IC50 (Rattus norvegicus [5]): 0.28 µM | Selectivity (Rattus norvegicus [6]): 8.2

CC(C)NC1=NS(=O)(=O)c2cc(F)c(NC(C)C)cc2N1
EC50 (Rattus norvegicus [1]): > 200 µM | Release (Rattus norvegicus [7]): 70.1%

COc1cc2c(cc1Cl)NC(NC(C)C)=NS2(=O)=O
EC50 (Rattus norvegicus [1]): 37 µM | Release (Rattus norvegicus [2]): 20.6% | Release (Rattus norvegicus [3]): 7.7% | Release (Rattus norvegicus [4]): 73.8% | IC50 (Rattus norvegicus [5]): 0.24 µM | Selectivity (Rattus norvegicus [6]): 154.2

O=S1(=O)NC(NC2CCC2)=Nc2cc(Cl)c(Br)cc21
EC50 (Rattus norvegicus [1]): 6.6 µM | Release (Rattus norvegicus [2]): 57.2% | Release (Rattus norvegicus [3]): 9.5% | IC50 (Rattus norvegicus [5]): 1.21 µM | Selectivity (Rattus norvegicus [6]): 5.5

CC(C)NC1=NS(=O)(=O)c2cc(F)c(F)cc2N1
EC50 (Rattus norvegicus [1]): 102 µM | Release (Rattus norvegicus [2]): 22.9% | Release (Rattus norvegicus [3]): 6.1% | Release (Rattus norvegicus [4]): 81.6% | IC50 (Rattus norvegicus [5]): 0.3 µM | Selectivity (Rattus norvegicus [6]): 341.3

COc1cc2c(cc1Cl)NC(NC1CCC1)=NS2(=O)=O
EC50 (Rattus norvegicus [1]): 23.4 µM | Release (Rattus norvegicus [2]): 38.1% | Release (Rattus norvegicus [3]): 9.2% | Release (Rattus norvegicus [4]): 90% | IC50 (Rattus norvegicus [5]): 0.51 µM | Selectivity (Rattus norvegicus [6]): 45.9

CCCNC1=NS(=O)(=O)c2cc(Cl)c(Cl)cc2N1
EC50 (Rattus norvegicus [1]): 4.7 µM | Release (Rattus norvegicus [2]): 60.2% | Release (Rattus norvegicus [3]): 9.9% | IC50 (Rattus norvegicus [5]): 1.37 µM | Selectivity (Rattus norvegicus [6]): 3.4

O=S1(=O)N=C(NC2CCC2)Nc2cc(NC3CCC3)c(F)cc21
Release (Rattus norvegicus [7]): 88.6%

CC(C)NC1=NS(=O)(=O)c2cc(Br)ccc2N1
EC50 (Rattus norvegicus [1]): 4.8 µM | Release (Rattus norvegicus [2]): 34.9% | Release (Rattus norvegicus [3]): 8.1% | Release (Rattus norvegicus [4]): 91% | IC50 (Rattus norvegicus [5]): 0.47 µM | Selectivity (Rattus norvegicus [6]): 10.2

CC(C)NC1=NS(=O)(=O)c2cc(F)ccc2N1
EC50 (Rattus norvegicus [1]): 43.1 µM | Release (Rattus norvegicus [2]): 47.3% | Release (Rattus norvegicus [3]): 3.7% | Release (Rattus norvegicus [4]): 96.9% | IC50 (Rattus norvegicus [5]): 0.76 µM | Selectivity (Rattus norvegicus [6]): 56.7

CC(C)NC1=NS(=O)(=O)c2cc(F)c(Cl)cc2N1
EC50 (Rattus norvegicus [1]): 41.5 µM | Release (Rattus norvegicus [2]): 5.7% | Release (Rattus norvegicus [3]): 7% | Release (Rattus norvegicus [4]): 64.4% | IC50 (Rattus norvegicus [5]): 0.16 µM | Selectivity (Rattus norvegicus [6]): 259.4

CC(C)NC1=NS(=O)(=O)c2cc(Cl)ccc2N1
Release (Rattus norvegicus [2]): 36.2% | Release (Rattus norvegicus [3]): 4.9% | Release (Rattus norvegicus [4]): 90.4% | IC50 (Rattus norvegicus [5]): 0.73 µM | Selectivity (Rattus norvegicus [6]): 49.7

CCCNC1=NS(=O)(=O)c2cc(F)c(Cl)cc2N1
EC50 (Rattus norvegicus [1]): 45.3 µM | Release (Rattus norvegicus [2]): 37.6% | Release (Rattus norvegicus [3]): 7.5% | Release (Rattus norvegicus [4]): 92% | IC50 (Rattus norvegicus [5]): 0.52 µM | Selectivity (Rattus norvegicus [6]): 87.1

CCNC1=NS(=O)(=O)c2cc(Cl)c(Cl)cc2N1
EC50 (Rattus norvegicus [1]): 1 µM | Release (Rattus norvegicus [2]): 8.5% | Release (Rattus norvegicus [3]): 9.1% | Release (Rattus norvegicus [4]): 83.4% | IC50 (Rattus norvegicus [5]): 0.25 µM | Selectivity (Rattus norvegicus [6]): 4

CC(C)NC1=NS(=O)(=O)c2cc(Br)c(Cl)cc2N1
EC50 (Rattus norvegicus [1]): 5.6 µM | Release (Rattus norvegicus [2]): 25.7% | Release (Rattus norvegicus [3]): 7.5% | Release (Rattus norvegicus [4]): 73.3% | IC50 (Rattus norvegicus [5]): 0.26 µM | Selectivity (Rattus norvegicus [6]): 21.5

CCNC1=NS(=O)(=O)c2cc(F)c(Cl)cc2N1
EC50 (Rattus norvegicus [1]): 42.4 µM | Release (Rattus norvegicus [2]): 7.3% | Release (Rattus norvegicus [3]): 12.7% | Release (Rattus norvegicus [4]): 73.1% | IC50 (Rattus norvegicus [5]): 0.2 µM | Selectivity (Rattus norvegicus [6]): 212

CCNC1=NS(=O)(=O)c2cc(OC)c(Cl)cc2N1
EC50 (Rattus norvegicus [1]): 8.1 µM | Release (Rattus norvegicus [2]): 38% | Release (Rattus norvegicus [3]): 7.2% | Release (Rattus norvegicus [4]): 85.3% | IC50 (Rattus norvegicus [5]): 0.48 µM | Selectivity (Rattus norvegicus [6]): 16.9

CCNC1=NS(=O)(=O)c2cc(F)c(F)cc2N1
EC50 (Rattus norvegicus [1]): 66.7 µM | Release (Rattus norvegicus [2]): 22% | Release (Rattus norvegicus [3]): 10.5% | Release (Rattus norvegicus [4]): 94.5% | IC50 (Rattus norvegicus [5]): 0.37 µM | Selectivity (Rattus norvegicus [6]): 180.3

O=S1(=O)NC(NC2CC2)=Nc2cc(Cl)c(Cl)cc21
EC50 (Rattus norvegicus [1]): > 30 µM | Release (Rattus norvegicus [2]): 92.5% | Release (Rattus norvegicus [3]): 17.6% | IC50 (Rattus norvegicus [5]): 3.34 µM | Selectivity (Rattus norvegicus [6]): >9

C=CCNC1=Nc2cc(Cl)c(Cl)cc2S(=O)(=O)N1
EC50 (Rattus norvegicus [1]): 1.2 µM | Release (Rattus norvegicus [2]): 68.5% | Release (Rattus norvegicus [3]): 13.5% | IC50 (Rattus norvegicus [5]): 1.89 µM | Selectivity (Rattus norvegicus [6]): 0.63

CCCNC1=NS(=O)(=O)c2cc(F)c(NCCC)cc2N1
Release (Rattus norvegicus [7]): 104.1%
